Screens deposited in PubChem BioAssay by The Scripps Research Institute Molecular Screening Center.
A selection: hits, their analogues and other compounds. The true share with any hit is near 4.5%.
OX1R antag-1: antagonists of human orexin 1 receptor. actives 0.43% (n = 330,000). CHO/OX1R cells, Fluo-8 calcium fluorescence, orexin A. O43613. inhibition, % at 5 µM;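 active = inhibition above its plate's threshold, mean inhibition of all tested compounds on the plate plus 3 SD, cut at about 37% in these data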;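 also: 0% = orexin A challenge wells and 100% = SB-334867-A antagonist wells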
OX1R antag-2: antagonists of human orexin 1 receptor (OX1R); inhibition, % at 6.6 µM; O43613; AID 485270; OX1R-expressing cells, FRET antagonist read-out; actives 1.8% (n = 330,000); in the data active = inhibition mostly above about 38%, no sharp cut-off; inactive = mostly below about 40%;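 also: 0% = agonist challenge alone and 100% = reference antagonist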
GPR7 antagonist: blocks human GPR7 receptor signaling; P48145; GPR7-expressing cells, fluorescence antagonist assay; inhibition, % at 4.4 µM; actives 1.1% (n = 290,000); in the data active = inhibition above about 16%, passing the limit was not always enough;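 also: cells stimulated with the agonist NPW; 0% = agonist with vehicle and 100% = vehicle without agonist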
Target sequence (P48145 whole entry, looked up): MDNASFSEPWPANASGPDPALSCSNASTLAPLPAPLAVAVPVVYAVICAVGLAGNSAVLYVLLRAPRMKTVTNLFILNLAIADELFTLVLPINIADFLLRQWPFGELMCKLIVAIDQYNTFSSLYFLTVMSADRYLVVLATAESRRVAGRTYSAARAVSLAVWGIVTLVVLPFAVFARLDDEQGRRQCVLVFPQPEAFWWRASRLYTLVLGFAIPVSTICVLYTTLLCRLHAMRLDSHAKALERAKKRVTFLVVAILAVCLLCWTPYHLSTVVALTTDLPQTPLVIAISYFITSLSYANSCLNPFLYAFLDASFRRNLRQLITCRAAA
CHO parental Ca: counter-screen for OX1R antagonists: effect in parental CHO cells; parental CHO-K1, ATP-induced calcium, Fluo-8 fluorescence; inhibition, % at 5.6 µM; actives 0.63% (n = 330,000);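 active = inhibition above that plate's mean sample inhibition plus 3 SD, cut at about 26% in these data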;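 also: 0% = ATP-challenged DMSO wells and 100% = DMSO wells without ATP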
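Test system: parental CHO cells; detection: calcium-sensitive Fluo-8 fluorescence; evaluation: percent inhibition of calcium signal; also added: ATP as calcium-mobilizing challenge; repeats: one well per compound; control set: ATP-challenged DMSO wells low, unchallenged DMSO wells high; compound: single nominal dose of 5.6 µM per compound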
TAAR1 agonist: agonists of human TAAR1 | Q96RJ0 | CHO RD-HGA16 TAAR1, Fluo-8 calcium fluorescence; vehicle wells 0%, saturating PEA agonist 100% | activation, % at 3 µM | actives 0.99% (n = 360,000) | AID 624467;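 active = activation above the mean activation of all test compounds in the run plus 3 SD, cut at about 38% in these data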
Target sequence (Q96RJ0 whole entry, looked up): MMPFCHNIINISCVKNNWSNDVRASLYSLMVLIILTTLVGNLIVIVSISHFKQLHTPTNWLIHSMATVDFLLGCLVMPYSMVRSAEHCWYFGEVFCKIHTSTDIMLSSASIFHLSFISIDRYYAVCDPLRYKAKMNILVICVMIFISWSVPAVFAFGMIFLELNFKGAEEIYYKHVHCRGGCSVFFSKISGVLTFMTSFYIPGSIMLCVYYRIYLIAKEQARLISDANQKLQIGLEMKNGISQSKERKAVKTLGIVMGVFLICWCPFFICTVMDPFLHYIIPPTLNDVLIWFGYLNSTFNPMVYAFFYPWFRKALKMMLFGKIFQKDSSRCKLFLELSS
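test system = CHO RD-HGA16 cells carrying human TAAR1 plus Gα16 | schedule = 17-24 h seeding, 75 min 37 °C dye, 30 min RT | compound dosing = 3 µM single concentration | control set = DMSO and PEA EC100 | replicates = n 1 | signal = Fluo-8 fluorescence, 5 s baseline then 140 s kinetic read | measure = percent activation vs PEA EC100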
TAAR1 antag: human TAAR1 antagonism. actives 1.5% (n = 360,000). CHO RD-HGA16 TAAR1, Fluo-8 calcium fluorescence, antagonist. inhibition, % at 3 µM. Q96RJ0;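 active = inhibition above a per-plate cutoff, the mean inhibition of test compounds on that plate plus 3 SD, cut at about 49% in these data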;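 also: 0% = DMSO plus EC80 beta-PEA response and 100% = DMSO alone without agonist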
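test system = CHO RD-HGA16 cells bearing hTAAR1 | replication = singlicate | controls = DMSO-only wells and EC80 β-PEA-stimulated wells | reagent = EC80 β-phenethylamine stimulus | read-out basis = percent inhibition of PEA-evoked calcium signal, max/basal emission ratio | schedule = seeding 17-24 h prior, 75-min 37 °C, 30-min RT dye loading | signal = kinetic Fluo-8 calcium fluorescence measurement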
Starred values were filed as active, the others as inactive; . = not tested or not shown.

SMILES	OX1R antag-1	OX1R antag-2	GPR7 antagonist	CHO parental Ca	TAAR1 agonist	TAAR1 antag
O=C(OCC(=O)N1CCc2ccccc21)c1ccncc1	-23	2	.	-10	-3	-20
CCOc1ccc(C(=O)OCC(=O)Nc2ccc(SC(F)F)cc2)cc1OCC	-6	8	-9	25*	2	33
Cc1cccc(-c2cc(C(=O)Nc3ccncc3)c3ccccc3n2)c1	.	.	-16	.	-1	-15
CCN1/C(=C/C=C/C=C/c2sc3ccccc3[n+]2CC)Sc2ccccc21	52*	38	-11	61*	.	.
O=[N+]([O-])c1cc(-c2csc(NCCc3nc4cc(C(F)(F)F)ccc4n3CCCO)n2)ccc1Cl	-19	23	.	-6	1	4
COc1ccc(CN=Cc2[nH]c3ccc(Br)c(Cl)c3c2O)cc1	-14	19	10	-5	-3	106*
COC(=O)c1cn(NC(=O)Cc2cccc(C(F)(F)F)c2)c(=O)c2ccccc12	-8	76*	-7	2	3	-20
CCOC(=O)c1nnn(-c2nonc2N)c1CN1CCc2ccccc2C1	-13	15	-3	-10	40*	7
O=C(COC(=O)c1cccc(O)c1)NC(=O)Cc1ccccc1	-4	14	-2	7	20	16
C=CCN1C(=O)/C(=C\C=C2\N(C)c3ccccc3C2(C)C)SC1=S	1	5	-4	6	19	34
COc1cccc(Nc2nnc(SCc3cc([N+](=O)[O-])cc4c3OCOC4)s2)c1	-17	68*	-1	5	3	34
COc1ccccc1CNC(=O)COC(=O)c1c[nH]c2ccccc12	.	.	.	.	32	11
Cc1cc(CNC[C@H]2O[C@@H](n3ccc(=O)[nH]c3=O)[C@H](O)[C@@H]2O)no1	.	.	.	.	0	-3
O=C(COC(=O)c1ccc([N+](=O)[O-])s1)Nc1ccccc1	6	72*	-2	-2	2	11
COc1cccc2cc(C(=O)NCC3CCCO3)c(=O)oc12 (centres undefined)	-8	77*	-10	-4	0	1
O=C(O)c1ccc(Nc2nc(-c3ccccc3)cs2)cc1	22	5	-9	3	38*	28
COc1ccc([C@@H]2CC=C(C(=O)O)[C@H](c3ccc(C)cc3)N2S(=O)(=O)c2ccccc2C)cc1	2	50*	.	-11	-1	9
CC(CC(C)C(=O)Nc1ccccc1C(C)(C)C)C(=O)O (centres undefined)	-11	0	-18	-3	4	-13
Cc1ccc(S(=O)(=O)Cc2c(C)noc2C)cc1	-10	1	-8	-3	12	-8
O=S(=O)(Nc1ccccn1)c1ccc(Cl)c2ccccc12	-24	13	-5	-13	1	-1
CC(NC(=O)Nc1ccc([N+](=O)[O-])cc1)C(c1ccccc1)N1CCOCC1 (centres undefined)	-11	-3	6	-3	49*	-3
CN(C(=O)COC(=O)c1cccnc1Cl)C1CCCCC1	-10	8	.	-11	3	-9
COC(=O)C1CSC(C(=O)OC)N1C(=O)CN1CC(C)OC(C)C1 (centres undefined)	-8	4	-3	10	12	18
O=C(COC(=O)[C@H](Cc1c[nH]c2ccccc12)NC(=O)c1ccc(Cl)cc1)Nc1ccc2c(c1)OCO2	34	6	5	35*	5	11
O=C(CSc1nnc(-c2cccs2)n1-c1ccccc1)NCc1ccc2c(c1)OCO2	-7	62*	-5	-16	1	16
SMILES	OX1R antag-1	OX1R antag-2	GPR7 antagonist	CHO parental Ca	TAAR1 agonist	TAAR1 antag
Cc1cc2sc3ccccc3c(=O)c2c(C)c1O	-1	69*	7	2	-1	2
CCC(=O)Nc1cccc(-c2nc3ccccc3o2)c1	-8	37	4	4	11	-2
COc1ccc(CCNC(=O)c2cc3c(=O)n4ccccc4nc3n(CCN3CCOCC3)c2=N)cc1	-4	31	10	-1	7	18
CC(C)c1ccc(C2C(C(=O)c3ccco3)=C(O)C(=O)N2CCN2CCOCC2)cc1 (centres undefined)	-17	5	-6	-18	7	-6
O=C(NCC1OCCc2ccccc21)c1ccc(NC(=O)c2ccc(Cl)cc2)cc1 (centres undefined)	7	10	-13	2	1	22
COC(=O)[C@]12C[C@H](CC(=O)NCc3cccc4ccccc34)C(=O)N(CCc3ccc(OC)c(OC)c3)C1=C[C@H](C(C)(C)C)O[C@@H]2C	.	.	.	.	3	-14
CCOC(=O)N1CCN(C(=O)c2ccc3c(=O)n(Cc4ccccc4OC)c(=S)[nH]c3c2)CC1	-29	15	12	-5	12	21
CCCCCCCCN1C(=O)[C@@H](CC(=O)N2CCN(C(=O)C3CC3)CC2)C[C@@]2(C(=O)OC)C1=C[C@H](C(C)(C)C)O[C@@H]2C	.	.	.	.	-3	-25
OC1CCCCC1	-16	6	.	-6	1	-6
COc1ccc(OC)c(C=C2CCc3ccccc3C2=O)c1	.	.	.	.	-2	-4
COc1ccc(S(=O)(=O)/N=C2\C=C(Nc3ccc(O)cc3)C(=O)c3ccccc32)cc1	0	28	-28	-23	1	51*
CC(C)(C)OC(=O)N1CCC(NC(=O)c2ncn(Cc3ccccc3)c2C(=O)NC2CCN(C(=O)OC(C)(C)C)CC2)CC1	-35	-1	.	-36	-1	24
NC1=NC(=O)/C(=C\c2cc([N+](=O)[O-])ccc2Cl)S1	-14	49*	-9	4	5	5
CC(C)OCCCNC1=C(Cl)C(=O)c2ccccc2C1=O	-18	69*	6	-7	-3	-2
CCCCc1c(-c2ccccc2OC)ncn1Cc1ccc(-c2ccccc2)cc1	.	.	.	.	8	18
COCc1c(C(=O)OCc2nc(N)nc(Nc3ccccc3C)n2)oc2ccccc12	16	47*	1	-25	11	0
COc1ccc(CN2CCC(=O)N([C@H](CO)Cc3ccccc3)CC2)cc1OC	-22	19	-2	-15	2	-14
Cc1c(O)ccc(C(=O)COc2ccccc2F)c1O	7	37*	-7	5	22	32
O=C(Oc1c(Cl)cc(Cl)c2cccnc12)c1ccco1	44	36	-10	34*	-1	-16
CCCOc1ccc(CSc2nc3ccccc3[nH]2)cc1	18	27	4	48*	8	25
COc1ccc(CN(CC(=O)NCc2ccccc2)C(=O)CCC(=O)Nc2ccccn2)cc1	-18	7	7	-18	-3	-11
CSc1cccc(NC(=O)CN(C)S(=O)(=O)c2ccc(C)cc2)c1	51*	78*	1	30	6	12
O=S(=O)(c1cc(F)ccc1F)N1CCN(c2ncnc3ccccc23)CC1	45*	26	.	49*	11	37
